From paper PMC3919449 (Chemistry & biology, 2013)

Tests used:
[1] = tested on: BE(2)-C cells; test: GE-HTS neuroblastoma differentiation signature in BE; assay type: cell-based; conditions: for induction of the differentiation signature (differentiation score): two days of treatment
Method in brief: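 In BE(2)-C cells with 2 nM cisRA as differentiation enhancer, test compound applied at eight concentrations in duplicate for 2 days. Controls were 1 μM cisRA (positive) and DMSO (negative), plus a cisRA dose-response plate per run. GE-HTS gave the differentiation score. AUC: cubic natural spline at 50 points over log dose, trapezoid areas against the mean DMSO score, divided by log-concentration range.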

[2] = tested on: SH-SY5Y; test: GE-HTS neuroblastoma differentiation signature in SH-SY5Y; assay type: cell-based; conditions: second cell line
[3] = tested on: HDACs 4-9; test: HDAC activity assay, other HDACs; assay type: biochemical; conditions: HDACs 4-9, same concentration range
Method in brief: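 Recombinant full-length HDAC preincubated 3 h with test compound, then fluorogenic substrate at Km: MAZ1600 for HDAC6 (9 μM); MAZ1675 for HDAC4 (10 μM), 5 (40 μM), 7 (22 μM), 8 (282 μM), 9 (26 μM). Trypsin-coupled AMC release read every 5 min; linear-range rate normalized to DMSO (<0.5%); IC50 by unconstrained logistic regression.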

[4] = tested on: histone H3 acetylation in BE(2)-C cells; test: Immunoblot for acetylated histone H3; assay type: cell-based; conditions: six hours of treatment
Method in brief: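 BE(2)-C cells exposed to the test compound or DMSO for six hours; nuclear extracts then immunoblotted for acetylated histone H3.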

[5] = tested on: Kelly, LAN-1, BE(2)-C, and SH-SY5Y; test: GE-HTS differentiation signature in four neuroblastoma cell lines; assay type: cell-based; conditions: two day and five day time points
Method in brief: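 Cells grown in DMEM with 10% FBS and 1% penicillin-streptomycin with glutamine, then exposed to the test compound over a concentration range for 2 or 5 days. Read-out is GE-HTS: ligation-mediated amplification with fluorescent bead detection of 59 signature genes. Differentiation score is the signature-gene expression divided by mean control-gene expression, summed with weights/signs from cisRA vs DMSO controls. Four replicates; one-way ANOVA with Bonferroni versus DMSO.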

[6] = tested on: BE(2)-C cells; test: NF-M immunofluorescence, morphologic changes; assay type: cell-based; conditions: NF-M labeling
Method in brief: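 BE(2)-C cells treated in duplicate with DMSO vehicle or the test compound for 72 h. Cells washed, fixed in 4% formaldehyde and permeabilized with 0.2% Triton X-100. Stained with monoclonal anti-NF-M and an Alexa Fluor 568 secondary. Mounted in antifade with DAPI counterstain; neurite projections examined.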

[7] = tested on: Kelly, LAN-1, BE(2)-C, and SH-SY5Y; test: ATP-based viability; conditions: four neuroblastoma cell lines, five days of treatment
Method in brief: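 Kelly, LAN-1, BE(2)-C and SH-SY5Y grown in DMEM with 10% FBS and 1% penicillin-streptomycin with glutamine, identity confirmed by STR profiling. Cells exposed to test compound over a 9-point concentration range for five days; viability read by ATP luminescence (CellTiter Glo) per manufacturer's instructions.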

CC(=O)Nc1ccc(C(=O)Nc2ccccc2N)cc1 [CI-994]
induction of the differentiation signature (differentiation score) [1]: significantly induced differentiation at multiple concentrations

C[C@H](CO)N1C[C@H](C)[C@H](CN(C)Cc2ccc(C(=O)Nc3ccccc3N)cc2)Oc2c(cccc2N(C)C)C1=O [BRD6332]
induction of the differentiation signature (differentiation score) [1]: greatly dampened differentiation activity

C[C@H](CO)N1C[C@H](C)[C@H](CN(C)Cc2ccc(C(=O)Nc3ccccc3N)cc2)Oc2ccc(N(C)C)cc2C1=O [BRD6819]
induction of the differentiation signature [2]: confirmed to induce the differentiation signature | induction of the differentiation signature (differentiation score) [1]: induced the differentiation signature in a manner similar to BRD8430

CC1=C(/C=C/C(C)=C/C=C/C(C)=C\C(=O)O)C(C)(C)CCC1 [cisRA, 13-cis retinoic acid]
induction of the differentiation signature (differentiation score) [1]: induce the differentiation signature in a dose-dependent manner

CC1=C(/C=C/C(C)=C/C=C/C(C)=C/C(=O)O)C(C)(C)CCC1 [ATRA, all-trans retinoic acid]
induction of the differentiation signature (differentiation score) [1]: induce the differentiation signature in a dose-dependent manner

Nc1ccccc1NC(=O)c1ccc(CNC(=O)OCc2cccnc2)cc1 [MS-275]
induction of the differentiation signature (differentiation score) [1]: significantly induced differentiation at multiple concentrations

O=C(CCCCCCC(=O)Nc1ccccc1)NO [Vorinostat, vorinostat]
induction of the differentiation signature (differentiation score) [1]: significantly induced differentiation at multiple concentrations

C[C@H](CO)N1C[C@H](C)[C@H](CN(C)Cc2ccc(C(=O)Nc3ccccc3N)cc2)Oc2ccc(N(C)C)cc2CC1=O [BRD8430]
IC50 for inhibition of the other HDACs [3]: not able to determine IC50 values | induction of the differentiation signature [2]: confirmed to induce the differentiation signature | histone H3 acetylation [4]: increased histone H3 acetylation in a concentration-dependent manner | induction of the differentiation signature (differentiation score) [1]: significantly inducing the signature at all eight concentrations tested | AUC of the differentiation score across eight concentrations ([1]; two days, eight concentrations): highest AUC value of the 32 compounds evaluated | induction of the differentiation signature [5]: induce the differentiation signature in a concentration-dependent manner | morphologic changes consistent with differentiation [6]: induced morphologic changes, including neurite outgrowth | viability [7]: reduced the viability
